Screening results as filed in PubChem.
Phagocyt inh = macrophage phagocytosis inhibition. 110,000 compounds, 0.07% hits. inhibition, % at 5 µM. J774A.1 macrophage IgG-bead phagocytosis, imaging;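 active = inhibition above the mean of the plate negative controls plus 5 SD, cut at about 13% in these data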;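 note: phagocytic index as fraction of beads internalized from green versus red external bead signal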
Yeast growth inh = chemicals that inhibit yeast BB579 growth in restrictive medium (lifespan-shortening candidates) | AID 804 | S. cerevisiae BB579 growth, OD615, 48 h | inhibition, % at 10 µM | 140,000 compounds, 0.51% hits;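 active = inhibition above a set limit, 3 SD over the mean compound inhibition, cut at about 44% in these data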
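System: Saccharomyces cerevisiae DeaD strain BB579, replicative lifespan model yeast | Buffer or medium: Restrictive glucose-based CSMM-D medium | Times: 4 h preincubation and 48 h exposure at 30 °C | Detection: OD615 turbidity measurement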
Yeast life ext = yeast lifespan extension. S. cerevisiae growth with nicotinamide, OD615; deaD strain in restrictive glucose medium. AID 775. 130,000 compounds, 0.68% hits. inhibition of the nicotinamide effect, % at 10 µM;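 active = inhibition above a set limit, placed 3 SD over the median of all compounds, cut at about 26% in these data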
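Assay system: DeaD-strain S. cerevisiae. Medium: CSMM-D glucose medium, restrictive. Reagent: nicotinamide, 1.5 mM, co-present with compound. Compound: 10 µM single point, 0.25% DMSO. Schedule: culture preincubation 4 h, compound exposure 48 h, both 30 °C. Detection: absorbance at 615 nm.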
RAM inhibit = inhibitors of the yeast RAM network; S. cerevisiae dse1pr::URA3 reporter, 5-FOA growth OD615, 2 d; analog-sensitive cbk1-as2 kinase mutant strain; inhibition, % at 50 µM; 190,000 compounds, 1.8% hits;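 active = inhibition above a set limit, 3 SD over mean compound inhibition, cut at about 8.4% in these data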;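 note: inhibition rescues growth on 5-FOA so higher OD means more RAM inhibition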
RAM 5-FOA = RAM network inhibition, efflux-deficient strain | shares compounds with RAM inhibit | S. cerevisiae efflux-deficient reporter strain, 5-FOA growth OD615, 2 days | max inhibition, % | 1,200 tested, under 10 active; call rule not given here
Each line names hits and unclear results; the compound was inactive in the other large screens (follow-up assays come after a bar, where shown). This is a sample that favours compounds with a hit; in the whole collection about 2.7% have one here.

Cc1cccc(NC(=O)CCC(=O)OCC(=O)c2ccc(Oc3ccc([N+](=O)[O-])cc3)cc2)c1	RAM inhibit 21 | RAM 5-FOA inactive
CS(=O)(=O)Nc1ccc(C(=O)Nc2ccccc2Sc2ccccc2)cc1	RAM inhibit 12 | RAM 5-FOA inactive
CCC(C)c1ccc(NC(=O)C/C(C)=N/NC(=O)c2cnccn2)cc1 (configuration not stated)	none
CCCc1nn(C)c(C(=O)Nc2ccc(C)c(C)c2)c1Cl	RAM inhibit 22 | RAM 5-FOA inactive
CCc1cc2c(Sc3nc4ccccc4s3)ncnc2s1	RAM inhibit 13 | RAM 5-FOA inactive
CCCCCCOc1ccc(NC(=O)CC2C(=O)N(CC)C(=S)N2Cc2ccco2)cc1 (configuration not stated)	RAM inhibit 17 | RAM 5-FOA inactive
COc1ccc(Cn2nnc3c(=O)[nH]c(C(=O)NCCc4ccc(F)cc4)nc32)cc1OC	none
COc1ccccc1-c1ccc(/C=C2/C=C(CC(C)C)OC2=O)o1	RAM inhibit 14 | RAM 5-FOA inactive
Cc1nn(CCc2nn[nH]n2)c2nc(-c3ccc(C4CCCCC4)cc3)cc(C(F)(F)F)c12	RAM inhibit 15 (no result: Phagocyt inh, Yeast growth inh, Yeast life ext) | RAM 5-FOA inactive
Fc1ccc(Oc2ncccn2)c(F)c1	none (no result: Phagocyt inh)
Cn1c(=O)c2ncn(CC(=O)N/N=C/c3ccco3)c2n(C)c1=O	none
CCN(Cc1ccncc1)Cc1cn[nH]c1-c1ccc(OC)cc1F	none (no result: Phagocyt inh, Yeast growth inh, Yeast life ext)
Cc1oc2ccc(OC(=O)c3cccs3)cc2c1C(=O)OC(C)C	RAM inhibit 14 | RAM 5-FOA inactive
CNC(=O)c1ccc2c(c1)nnn2C	none
CCOC(=O)c1c(C)[nH]c(C(=O)C(C)Sc2ccc(Cl)cc2)c1C (configuration not stated)	RAM inhibit 12 (no result: Phagocyt inh) | RAM 5-FOA inactive
COc1ccc(S(=O)(=O)N(CC(=O)N/N=C/c2cccs2)c2cc(C)cc(C)c2)cc1OC	none
COc1ccc(NC(=O)CSC2CC(=O)N(c3ccc4c(c3)OCCO4)C2=O)cc1 (configuration not stated)	none
COc1ccc(/C=N/Nc2nc(Nc3ccccc3)nc(N3CCCCC3)n2)cc1OC	none (no result: Phagocyt inh)
CC(C)c1ccc(C(N)=S)cc1	none (no result: Phagocyt inh, Yeast growth inh, Yeast life ext)
CCOc1ccccc1NC(=O)C(OC(=O)c1cc(C)oc1C)c1ccccc1 (configuration not stated)	RAM inhibit 14 | RAM 5-FOA inactive
O=C(Nc1cc([N+](=O)[O-])ccc1N1CCCC1)c1ccco1	none (no result: Phagocyt inh, Yeast growth inh, Yeast life ext)
CCCOc1cccc(C(=O)NC(=S)Nc2cccc(C(F)(F)F)c2)c1	RAM inhibit 12 | RAM 5-FOA inactive
COc1cccc(C(=O)NC(=S)Nc2nnn(C)n2)c1	none
Cc1ccsc1/C=N/n1c(-c2ccccn2)n[nH]c1=S	none
N#CC1=C(N)N2C(=C(C#N)C1c1ccc(Br)cc1)Nc1ccccc12 (configuration not stated)	none
COc1ccc(CN(CCC(c2ccccc2)c2ccco2)C(=O)c2ccco2)cc1 (configuration not stated)	RAM inhibit 13 (no result: Phagocyt inh) | RAM 5-FOA inactive
CCOC(=O)c1cc(-c2ccc(OC)cc2OC)nn1-c1ccc(C(=O)O)cc1	none (no result: Phagocyt inh, Yeast growth inh, Yeast life ext)
CC(C)(C)NC(=O)C(c1c[nH]c2ccccc12)N(C(=O)Cn1nnc(-c2ccc(Cl)cc2)n1)c1ccccc1F (configuration not stated)	none
CCc1ccccc1NC(=O)c1ccc(NS(C)(=O)=O)cc1	none (no result: Phagocyt inh, Yeast growth inh, Yeast life ext)
CCCCOC(=O)Cn1cnc2ccc(Br)cc2c1=O	none
CN(C)N=Nc1ccc(S(N)(=O)=O)cc1	none (no result: Phagocyt inh, Yeast growth inh, Yeast life ext)
CCOc1cc(/C=N/Nc2nc(Nc3ccccc3)nc(N3CCCCC3)n2)ccc1OCC(=O)O	RAM inhibit 19 (no result: Phagocyt inh, Yeast growth inh, Yeast life ext) | RAM 5-FOA inactive
CCOC(=O)CNC(=O)CNC(=O)c1ccc(OC)cc1	none
C=CCn1c(SCc2cc(C(C)=O)ccc2OCC)nc2ccccc2c1=O	RAM inhibit 16 | RAM 5-FOA inactive
O=C(NNC(=O)C1CCCN(S(=O)(=O)c2cccc(F)c2)C1)C1CC1 (configuration not stated)	none (no result: Phagocyt inh, Yeast growth inh, Yeast life ext)
O=C1c2ccccc2NC(c2ccc(-c3cccc([N+](=O)[O-])c3)o2)N1O (configuration not stated)	none
S=C(c1ccc(-c2cc(Cl)ccc2Cl)o1)N1CCCCC1	RAM inhibit 12 | RAM 5-FOA inactive
CCOC(=O)C1=C(CC)Nc2ccccc2N=C1NC(=O)c1cc(S(=O)(=O)N(C)C)ccc1Cl	RAM inhibit 13 | RAM 5-FOA inactive
CCNC(=O)CSc1nnc(-c2ccccc2Br)n1-c1cccc(C(F)(F)F)c1	RAM inhibit 12 | RAM 5-FOA inactive
Cc1cc(C)c(NC(=O)COC(=O)c2cccc3c2C(=O)c2ccccc2C3=O)c(C)c1	none (no result: Phagocyt inh)
C=CCNC(=O)c1ccc2c(c1)nnn2C	RAM inhibit 14 | RAM 5-FOA inactive
C=CCn1c(SCc2cc(=O)n3ccsc3n2)nc2ccccc2c1=O	RAM inhibit 14 (no result: Phagocyt inh, Yeast growth inh, Yeast life ext) | RAM 5-FOA inactive
O=C(O)CCS(=O)(=O)c1cc(Br)cc2c1N(C(=O)C1CC1)CC2	none (no result: Phagocyt inh, Yeast growth inh, Yeast life ext)
Cc1cc(C)c(Nc2cc(S(=O)(=O)O)c(N)c3c2C(=O)c2ccccc2C3=O)c(C)c1	Yeast life ext 35, RAM inhibit 26 | RAM 5-FOA inactive
CN=CC1=C(O)c2ccccc2C1=O	none
CN1C(=O)/C(=C/c2ccccc2OCc2cccc(F)c2)NC1=S	RAM inhibit 11 | RAM 5-FOA inactive
Cc1cccc(/C=C\c2nc3ccccc3c(=O)[nH]2)c1	RAM inhibit 11 | RAM 5-FOA inactive
O=C1CCN(Cc2nc(-c3ccc(Cl)cc3)no2)CCN1	none (no result: Phagocyt inh, Yeast growth inh, Yeast life ext)
NC(=O)CSc1nnc(-c2ccccc2Br)n1-c1cccc(C(F)(F)F)c1	none
CCN(c1ccccc1)S(=O)(=O)c1ccc(NCC2COc3ccccc3O2)nc1 (configuration not stated)	RAM inhibit 13 (no result: Phagocyt inh) | RAM 5-FOA inactive
Cc1cc(Br)ccc1SCC(=O)OCC(=O)NC(C)c1ccccc1 (configuration not stated)	none
O=C(c1ccc(Cl)cc1[N+](=O)[O-])N(Cc1ccccc1)Cc1ccccc1	RAM inhibit 13 | RAM 5-FOA inactive
Cc1ccccc1OCC(=O)OCC(=O)c1ccc(-c2ccccc2)cc1	RAM inhibit 14 | RAM 5-FOA inactive
CC(C)C[C@H](NC(=O)c1[nH]cnc1C(=O)N[C@H](C)c1ccccc1)C(=O)OCc1ccccc1	RAM inhibit 12 (no result: Phagocyt inh, Yeast growth inh, Yeast life ext) | RAM 5-FOA inactive
CCN1C(=O)C(CC(=O)Nc2ccc(OC)cc2)N(CCc2ccc(F)cc2)C1=S (configuration not stated)	RAM inhibit 16 (no result: Phagocyt inh, Yeast growth inh, Yeast life ext) | RAM 5-FOA inactive
Cc1ccc(-n2ncc3c(SCc4ccccc4)ncnc32)cc1	RAM inhibit 12 | RAM 5-FOA inactive
CCCCNC(=S)N(C)/N=C/c1ccc(OCc2ccc(C(=O)OC)cc2)c(OC)c1	RAM inhibit 14 | RAM 5-FOA inactive
CCCOc1ccc(-c2nn(-c3ccccc3)cc2/C=C2\SC(N)=NC2=O)cc1C	RAM inhibit 13 | RAM 5-FOA inactive
CCOC(=O)/C(=N/Nc1ccc(C)cc1)S(=O)(=O)c1ccc(Cl)cc1	RAM inhibit 12 (no result: Phagocyt inh) | RAM 5-FOA inactive
